Hits are enriched below; roughly 3.5% of the tested compounds scored in any of these assays.
MrgX1 agonist = agonists of human MrgX1 receptor, primary screen, HEK293 cells, Fluo-4 calcium flux | Mas-related G-protein coupled receptor member X1 (Homo sapiens), Q96LB2 | Fluo-4 calcium fluorescence, agonist mode; stronger effect = higher value | B-score at 10 µM | hit rate 0.44% among 310,000 | AID 588627, 2011;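 active = calcium response B-score plate-corrected fluorescence ratio at least 3 library SD, with starting fluorescence B-score inside 5 SD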
Target sequence (Q96LB2 whole entry, looked up): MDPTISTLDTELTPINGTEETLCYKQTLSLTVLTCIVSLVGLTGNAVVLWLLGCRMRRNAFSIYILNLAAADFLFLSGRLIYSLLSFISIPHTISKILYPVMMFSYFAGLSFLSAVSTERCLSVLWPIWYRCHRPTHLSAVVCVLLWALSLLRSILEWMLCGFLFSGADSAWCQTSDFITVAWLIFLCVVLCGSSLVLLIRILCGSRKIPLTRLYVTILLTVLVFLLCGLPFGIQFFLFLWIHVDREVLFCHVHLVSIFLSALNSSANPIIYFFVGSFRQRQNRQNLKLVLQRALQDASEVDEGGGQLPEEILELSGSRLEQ
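Material: HEK293 cells stably expressing human MrgX1 receptor | Quantity: 15,000 cells per well | Times: Cells plated overnight, dye loaded 0.5 h 37 °C, 0.5 h room temperature | Measured by: Kinetic Fluo-4 NW fluorescence of intracellular calcium | Control set: Positive and negative controls per plate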
MrgX1 allo act = positive allosteric modulators of MrgX1, primary screen, HEK293 cells, Fluo-4 calcium flux. Mas-related G-protein coupled receptor member X1 (Homo sapiens), Q96LB2. FDSS; stronger effect = higher value. B-score at 10 µM. hit rate 0.63% among 310,000. AID 588675, 2011;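 active = plate-corrected calcium response at least 3 library SD above typical, normal starting fluorescence, not activating the receptor alone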;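 also: compound read alongside a low EC10 to EC30 dose of BAM8-22 agonist; peak minus trough fluorescence over baseline measured at the second addition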
MrgX1 antag = antagonists of human MrgX1 receptor, primary screen, HEK293 cells, Fluo-4 calcium flux; Mas-related G-protein coupled receptor member X1 (Homo sapiens), Q96LB2; BAM8-22 antagonism; stronger effect = lower value; hit rate 1.3% among 310,000; B-score at 10 µM;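 active = calcium-response B-score plate-corrected more than 3 library SD below zero, starting fluorescence within 5 deviations, no agonist response on first addition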;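 also: peak minus trough fluorescence over baseline after final BAM8-22 challenge near maximal dose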
RGS4 inh = RGS4 inhibitors, primary screen, cell-based, HEK293 M3R inducible RGS4, calcium flux. Regulator of G-protein signaling 4 (Homo sapiens), P49798. Fluo-4 calcium flux; stronger effect = higher value; triggered by carbachol at its EC20. B-score at 10 µM. hit rate 0.45% among 310,000;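 active = B-score, a plate-corrected calcium signal, over three deviations above library mean, with baseline fluorescence within five deviations of library mean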;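 also: RGS4 expression induced by doxycycline in cells with stable M3 receptor; B-score is computed from the integrated fluorescence ratio over baseline after carbachol; higher B-score means a larger calcium signal and so more RGS4 inhibition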
Target sequence (P49798 whole entry, looked up): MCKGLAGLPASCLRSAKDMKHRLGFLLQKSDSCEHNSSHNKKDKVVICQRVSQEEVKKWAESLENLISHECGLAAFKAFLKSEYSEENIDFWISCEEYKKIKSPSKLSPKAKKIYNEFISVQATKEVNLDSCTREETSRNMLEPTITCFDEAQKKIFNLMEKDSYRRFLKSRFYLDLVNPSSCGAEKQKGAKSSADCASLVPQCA
RGS4 act = RGS4 potentiators or activators, primary screen, cell-based, HEK293 M3R inducible RGS4, calcium flux; carbachol calcium flux Fluo4; stronger effect = lower value; B-score at 10 µM; hit rate 0.92% among 310,000;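 active = B-score of the integrated calcium signal more than 4 SD below the library mean, with starting fluorescence not abnormally high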;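 also: negative B-score means reduced calcium response which marks RGS4 activation or potentiation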
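Assay system: HEK293 FlpIn-TREx cells, stable M3R, doxycycline-inducible RGS4 / Probe or stimulus: carbachol, ECmax concentration / Times: overnight RGS4 induction, 30 min dye load 37 °C, 20 min compound RT / Signal: kinetic calcium fluorescence imaging with Fluo4-AM dye, 2 µM / Measure: Agonist-evoked peak-minus-minimum fluorescence over baseline, integrated ratio, B score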
Numbers without * were called inactive; i = inactive; x = no result given.

SMILES | MrgX1 agonist | MrgX1 allo act | MrgX1 antag | RGS4 inh | RGS4 act
COc1ccc(OC)c(C2C3CN(C(C)C)CC=C3C(C#N)=C(N)C2(C#N)C#N)c1 (stereo not drawn) | 27* | i | i | i | i
O=C(/C=C/Nc1ccc(F)cc1)c1cccs1 | i | i | -5* | i | i
Cc1nnc(NC(=O)c2cc(S(=O)(=O)N3CCCCC3)ccc2Cl)s1 | i | i | i | i | i
COc1ccc(C(=O)N/N=C/c2sc3ccccc3c2O)cc1 | 39* | i | i | i | i
CN(C)c1ccc(/C=N/n2c(-c3cccnc3)n[nH]c2=S)cc1 | i | i | i | i | i
O=C(NC(=S)NNC(=O)c1ccccc1O)c1ccc(F)cc1 | i | i | i | i | i
Cc1ccc(-n2c(SCC(=O)N3CCCC3)nc3c(c2=O)SCC3)cc1 | i | i | -4.9* | i | i
COc1cc(NC(=O)NCC2CCN(Cc3ccccc3C)CC2)cc(OC)c1OC | i | i | i | i | -7*
OC1CCC(NC(=S)Nc2ccc(SC(F)F)cc2)CC1 (stereo not drawn) | i | i | i | i | i
CC(C)(O)C#Cc1ccc(CN2CCN(C3CCCCC3)C(CCO)C2)cc1 (stereo not drawn) | i | i | i | i | i
CCN(CC)CCNC(=O)c1ccc(NC(=O)c2cn(-c3ccccc3)nc2-c2cccs2)cc1 | i | i | i | i | -8.1*
COc1c(C)cccc1C(=O)NC(=S)Nc1ccccc1N1CCCC1 | i | i | i | i | -7.6*
CC(=O)c1cccc(NC(=O)CCc2nnc3ccc(NCc4ccc5c(c4)OCO5)nn23)c1 | i | i | i | i | i
Cc1c(OCC(=O)N2C[C@H]3C[C@@H](C2)c2cccc(=O)n2C3)ccc2c3c(c(=O)oc12)CCCC3 | i | i | i | i | -7.1*
COC(=O)C1=C(C)N=C2SCCC(=O)N2C1/C=C/c1ccccc1 (stereo not drawn) | i | i | i | i | -7.4*
CCN(CC)CCN1c2ccccc2Sc2ccc3ccccc3c21 | i | i | i | i | -7.5*
Cc1cccn2c(=O)c(C(=O)NC3CC(C)CC(C)(C)C3)c(O)nc12 (stereo not drawn) | i | i | i | i | -7.2*
O=C(NC(=S)NCCC1=CCCCC1)c1ccccc1Br | i | i | i | i | -7.3*
COc1cc(/C=C/C(=O)O)ccc1O | i | i | i | i | i
Cc1cccc(NC(=O)c2ccccn2)c1C | i | i | i | i | i
COc1ccc(NC(=O)/C=C/c2ccccc2)c([N+](=O)[O-])c1 | i | i | -7.1* | i | i
CC1C(=NO)C(C)C(c2ccc(N(C)C)cc2)NC1c1ccc(N(C)C)cc1 (stereo not drawn) | i | 14* | i | i | i
Cc1ccc(NC(=O)COc2coc(CN3CCc4ccccc43)cc2=O)cc1Cl | i | i | i | i | i
Cc1ccc(O)c(NC(=O)c2ccc3c(c2)C(=O)N(Cc2cccnc2)C3=O)c1 | i | i | i | i | i
O=C(COc1ccccc1Cl)NCCCNC(=O)c1ccco1 | i | i | i | i | i
SMILES | MrgX1 agonist | MrgX1 allo act | MrgX1 antag | RGS4 inh | RGS4 act
Cc1cccc(NC(=S)NCC(C)CSc2ccc(Cl)cc2)c1 (stereo not drawn) | i | i | -6.4* | i | i
O=C(Cc1cccs1)Nc1ccc(S(=O)(=O)N2CCCCC2)cc1 | i | i | i | x | x
CCOc1ccc(S(=O)(=O)Nc2ncn[nH]2)cc1 | i | i | i | i | i
CCO[C@@H]1OC(C(=O)NCc2ccccc2)=C[C@H](c2coc3ccccc3c2=O)[C@H]1CCCO | i | i | -5.9* | i | i
Cc1ccc(N=C2NC(=O)/C(=C/c3cn(C)c4ccccc34)S2)cc1C | i | i | -4.8* | x | x
O=C(Cn1cnc(S(=O)(=O)N2CCCC2)c1)Nc1cccc(F)c1 | i | i | i | i | i
O=[N+]([O-])c1cccc(S(=O)(=O)c2ccc(NCCO)c([N+](=O)[O-])c2)c1 | i | i | i | i | i
CC(C)CCN1C(=O)C2(OCCCO2)c2cc(Cl)ccc21 | i | i | i | i | i
C/C(=N\NC(=S)NC1CCCCC1)c1ccc(Cl)c(Cl)c1 | i | i | -4.9* | i | i
COc1ccc(NC(=O)C2CCN(S(=O)(=O)c3ccc4c(c3)NC(=O)CO4)CC2)cc1 | i | i | i | i | i
C/C(=C\C(=O)c1ccc(Br)cc1)Nc1cccc(Cl)c1 | i | i | i | i | -8.1*
CC(C)CNC(=S)NC(=O)c1ccc([N+](=O)[O-])cc1 | i | 10* | i | i | i
CCCCc1c(C(=O)O)cc(OC)cc1C(=O)O | i | i | i | i | i
COC(=O)CN1C(=O)N/C(=C/c2ccc(OC)cc2)C1=O | 43* | i | i | i | i
CCCCN(C)CC(O)Cn1cc(/C=C/C(=O)c2ccc(C)cc2)c2ccccc21 (stereo not drawn) | i | i | -5.4* | i | i
Cc1ccc(C2=Nc3ccccc3N(C(=O)c3ccccc3)C(C)C2)cc1 (stereo not drawn) | i | i | -8.9* | i | i
Cc1ccc(NC(=O)CC2C(=O)NC3CCCCC3N2C(=O)c2ccc(F)cc2)cc1C (stereo not drawn) | i | i | i | i | i
CC1CCCCN1CCNC(=O)c1ccc2c(c1)N(Cc1cccc(Cl)c1)C(=O)c1ccccc1S2=O (stereo not drawn) | i | i | i | i | -8.2*
OCCN1CCN(CC/C=C2/c3ccccc3CSc3ccccc32)CC1 | i | i | i | i | i
N#C/C(C(N)=O)=C1/CCc2ccccc2N1 | i | i | -4.9* | i | i
CCN(CC)CCNC(=O)c1ccc(NC(=O)/C=C/c2ccc3ccccc3n2)cc1 | i | i | -8.5* | i | i
CC1=CC(=O)C(C(C)C)=C/C1=C(\c1cc(C(C)C)c(OP(=O)(O)O)cc1C)c1ccccc1C(=O)O | i | i | i | i | i
